Data taken from paper PMC4770456 (Food chemistry, 2016).
Read-outs that look alike come from different tables or passages of the source.

How the values were obtained:
[1] = molecular target: K-Ras (Homo sapiens, UniProt P01116); experiment: K-Ras inhibitory assay; assay type: cell-based; conditions: for K-Ras (HT-29) IC50: HT-29 cells, EGF 5 ng/ml
Summary of the method: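 HT-29 cells in RPMI-1640 with penicillin/streptomycin were exposed to test compound for 3 h at 37°C, 5% CO2. They were then PBS-washed, stimulated with EGF (5 ng/ml, 2 min) and lysed with protease inhibitor. Protein was quantified, and Ras GTPase chemiluminescent ELISA used anti-K-Ras (1:5000, 1 h, room temperature) with HRP secondary and a luminescence read-out. IC50 from triplicate measurements.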

[2] = molecular target: PARP-1 (Homo sapiens, UniProt P09874); experiment: PARP-1 inhibitory assay; assay type: biochemical
Summary of the method: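 Wells were histone-coated overnight at 4°C, blocked, then given activated DNA in PARP-1 and assay buffers. Test compound, diluted in 10% DMSO, was added before PARP-1 enzyme, followed by 1 h at 20°C. After washing, streptavidin-HRP was added (30 min, 20°C), then chemiluminescent substrate, with luminescence read at 410 nm. IC50 from triplicate measurements.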

[3] = test system: HT-29 cells; experiment: SRB cytotoxicity assay; assay type: cell-based, human; conditions: for EC50: read-out: Cytotoxicity EC50
[4] = molecular target: NF-κB p65 (Homo sapiens, UniProt Q04206); experiment: NF-κB p65 inhibitory assay; assay type: cell-based
[5] = read-out: PARP-1 IC50, enzyme assay
[6] = read-out: Cytotoxicity (HT-29) IC50, HT-29 cells, 72 h, SRB

Sequence of PARP-1 (P09874 whole entry): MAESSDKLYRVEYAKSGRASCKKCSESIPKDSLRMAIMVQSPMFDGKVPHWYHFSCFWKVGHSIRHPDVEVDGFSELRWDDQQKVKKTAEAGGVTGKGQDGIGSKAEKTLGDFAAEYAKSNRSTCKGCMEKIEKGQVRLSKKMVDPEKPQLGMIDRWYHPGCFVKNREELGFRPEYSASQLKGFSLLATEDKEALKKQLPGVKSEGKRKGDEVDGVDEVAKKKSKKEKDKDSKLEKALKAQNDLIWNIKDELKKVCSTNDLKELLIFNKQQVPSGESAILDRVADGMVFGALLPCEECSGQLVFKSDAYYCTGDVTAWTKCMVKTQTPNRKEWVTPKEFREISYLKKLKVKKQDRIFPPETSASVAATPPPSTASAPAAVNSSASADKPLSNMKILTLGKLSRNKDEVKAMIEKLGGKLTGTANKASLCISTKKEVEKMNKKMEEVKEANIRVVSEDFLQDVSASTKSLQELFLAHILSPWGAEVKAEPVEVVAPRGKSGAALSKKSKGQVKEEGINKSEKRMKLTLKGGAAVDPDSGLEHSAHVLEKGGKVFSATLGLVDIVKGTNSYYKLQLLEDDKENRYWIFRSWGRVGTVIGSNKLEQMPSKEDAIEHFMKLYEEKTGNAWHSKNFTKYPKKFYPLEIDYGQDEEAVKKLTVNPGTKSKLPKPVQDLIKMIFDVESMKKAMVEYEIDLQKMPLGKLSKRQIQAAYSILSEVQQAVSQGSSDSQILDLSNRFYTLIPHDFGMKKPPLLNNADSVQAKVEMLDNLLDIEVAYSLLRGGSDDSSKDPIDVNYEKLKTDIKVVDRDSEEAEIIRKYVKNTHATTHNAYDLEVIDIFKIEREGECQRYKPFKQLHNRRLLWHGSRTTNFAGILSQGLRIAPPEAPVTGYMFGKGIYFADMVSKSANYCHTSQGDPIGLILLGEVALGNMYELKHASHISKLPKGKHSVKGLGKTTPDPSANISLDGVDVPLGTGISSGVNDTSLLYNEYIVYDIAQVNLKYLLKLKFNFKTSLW
Sequence of K-Ras (P01116 1-188 isoform P01116-2): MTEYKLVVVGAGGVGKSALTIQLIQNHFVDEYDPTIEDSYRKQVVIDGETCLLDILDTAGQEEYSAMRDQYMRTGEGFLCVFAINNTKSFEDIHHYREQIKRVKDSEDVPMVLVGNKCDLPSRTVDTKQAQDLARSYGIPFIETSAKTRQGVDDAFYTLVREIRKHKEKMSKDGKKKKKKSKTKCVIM
Sequence of NF-κB p65 (Q04206 whole entry): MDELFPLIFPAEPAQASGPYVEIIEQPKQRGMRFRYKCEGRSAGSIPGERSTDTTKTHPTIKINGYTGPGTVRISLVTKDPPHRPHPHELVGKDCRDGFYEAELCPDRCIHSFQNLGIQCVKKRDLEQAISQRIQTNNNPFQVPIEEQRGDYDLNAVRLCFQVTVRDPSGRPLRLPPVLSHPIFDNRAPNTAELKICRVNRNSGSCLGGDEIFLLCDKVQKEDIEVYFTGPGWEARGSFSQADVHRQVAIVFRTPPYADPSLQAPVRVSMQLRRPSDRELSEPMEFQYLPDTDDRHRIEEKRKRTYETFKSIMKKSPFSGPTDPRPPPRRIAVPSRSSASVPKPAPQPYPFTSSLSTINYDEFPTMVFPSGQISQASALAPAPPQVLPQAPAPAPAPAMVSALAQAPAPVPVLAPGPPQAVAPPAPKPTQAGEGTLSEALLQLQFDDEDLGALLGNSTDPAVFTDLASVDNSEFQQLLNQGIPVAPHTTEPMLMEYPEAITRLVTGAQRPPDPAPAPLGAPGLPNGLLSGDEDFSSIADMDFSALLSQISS

| SMILES | K-Ras (HT-29) IC50 [1] | IC50 [2, 5] | NF-κB (HeLa) IC50 ([4]; p65, HeLa cells, TNFα) | IC50 [3, 6] | EC50 ([3]; HT-29 cells, 72 h, SRB) | also measured |
| --- | --- | --- | --- | --- | --- | --- |
| CC(=O)O[C@H]1C(=O)[C@@]2(C)[C@H]([C@H](OC(=O)c3ccccc3)[C@]3(O)C[C@H](OC(=O)[C@H](O)[C@@H](NC(=O)c4ccccc4)c4ccccc4)C(C)=C1C3(C)C)[C@]1(OC(C)=O)CO[C@@H]1C[C@@H]2O [paclitaxel, reference compound] | – | – | – | – | – | EC50 ([3]; Homo sapiens, HT-29, 72 h): 0.5 nM; IC50 ([3]; Homo sapiens, HT-29, read-out: Cytotoxicity (HT-29) IC50): 0.5 nM |
| C/C=C/c1cc(OC)c2c(c1)C(C)C(c1cc(OC)c(OC)c(OC)c1)O2 (centres unmarked) [Compound 5, benzofuran, 2,3-dihydro-7-methoxy-3-methyl-5-(1E)-1-yl-2-(3,4,5-trimethoxyphenyl)] | Not active | 3.11 µM | Not active | 3 nM | 3 nM | – |

Second part, led by results:

| K-Ras (HT-29) IC50 [1] | IC50 [2, 5] | NF-κB (HeLa) IC50 ([4]; p65, HeLa cells, TNFα) | SMILES | IC50 [3, 6] | EC50 ([3]; HT-29 cells, 72 h, SRB) | also measured |
| --- | --- | --- | --- | --- | --- | --- |
| Not active | 0.001 µM | – | C=CCc1cc(OC)c(OC(C)C(OC(C)=O)c2ccc(OC)c(OC)c2)c(OC)c1 (stereo not drawn) [Compound 2, benzenemethanol, α-[(1, R)-1-[2,6-dimethoxy-4-(2-propen-1-yl)phenoxy]ethyl]-3,4-dimethoxy-1-acetate] | – | – | – |
| Not active | – | – | C=CCc1cc(OC)c(OC(C)C(OC(C)=O)c2ccc3c(c2)OCO3)c(OC)c1 (stereo not drawn) [Compound 4, 1,3-benzodioxole-5-methanol,α-[1-[2,6-dimethoxy-4-(2-propenyl)phenoxy]ethyl]-acetate] | 24 nM | 24 nM | IC50 ([4]; read-out: NF-κB (HeLa) IC50, p65, HeLa cells, TNFα): 3.4 nM |
| – | – | Not active | CC=Cc1cc(OC)cc(C(C)C(O)c2cc(OC)c(OC)c(OC)c2)c1 (centres unmarked) [Compound 1] | – | – | IC50 [1]: 10.5 µM; NF-κB inhibitory activity (in words) ([4]; HeLa cells): no NF-κB inhibitory activity; IC50 [2]: 3.04 µM |
